What is called Km is the concentration of substrate that gives half-maximal velocity. The kcat is the maximal rate divided by the concentration of active sites. The kcat/KM is the second-order rate constant that governs catalysis at low substrate concentration.

We go through 17 substances from paper PMC3954597 (Biochemistry, 2014).

Residue numbers refer to the chain shown, from its start.

The target in one test is T1, R24M PTP1B (Homo sapiens, UniProt P18031, R24M).
T1 sequence (P18031 1-321 R24M): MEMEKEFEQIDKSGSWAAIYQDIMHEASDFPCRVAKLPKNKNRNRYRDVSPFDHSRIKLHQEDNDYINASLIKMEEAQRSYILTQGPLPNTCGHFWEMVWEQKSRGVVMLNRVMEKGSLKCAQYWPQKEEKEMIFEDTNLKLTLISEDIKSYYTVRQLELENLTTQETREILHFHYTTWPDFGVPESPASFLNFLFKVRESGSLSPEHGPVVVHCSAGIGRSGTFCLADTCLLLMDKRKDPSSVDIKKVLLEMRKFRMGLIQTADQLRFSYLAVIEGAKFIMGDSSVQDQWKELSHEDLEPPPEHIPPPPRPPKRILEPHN
Put plainly: PTP assay, R24M PTP1B. The test is classed as biochemical. The settings on record: for Km / kcat / kcat/KM x 10^7: R24M PTP1B aa 1–321, pH 7.4; for WT/R24M: ratio of kcat/KM, WT over R24M PTP1B (fold reduction by the mutation). A digest of the protocol: (§1)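 E. coli-expressed catalytic domains were used: wild-type, R24M or R47E PTP1B (aa 1–321), and SHP-1 (aa 205–595). Reactions started with PTP (0.5–20000 nM final) and dephosphorylation was monitored continuously at 282 nm. kcat, KM and kcat/KM came from initial-rate fits (Michaelis–Menten, or V = kcat[E][S]/KM when KM >> [S]) or from fits of progress curves.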

The target in a further test is T2, PTP1B (Homo sapiens, UniProt P18031).
T2 sequence (P18031 1-321): T1 sequence (P18031 1-321 R24M) with M24R
Put plainly: PTP assay, wild-type PTP1B. The test is classed as biochemical. The settings on record: for kcat/KM x 10^7: WT PTP1B aa 1–321, pH 7.4; for kcat/KM x10^6: WT catalytic domain aa 1–321, 100 mM HEPES pH 7.4, monitored at 282 nm. A digest of the protocol:
as §1

For the next test, the target named is T3, R47E PTP1B (Homo sapiens, UniProt P18031, R47E).
T3 sequence (P18031 1-321 R47E): T1 sequence (P18031 1-321 R24M) with M24R, R47E
Put plainly: PTP assay, R47E PTP1B. The test is classed as biochemical. The settings on record: for Km / kcat / kcat/KM x 10^7: R47E PTP1B aa 1–321, pH 7.4; for WT/R47E: ratio of kcat/KM, WT over R47E PTP1B (fold decrease by the mutation). The essentials:
as §1

A further test concerns the target T4, PTP-PEST (Homo sapiens, UniProt Q05209).
T4 sequence (Q05209 5-300): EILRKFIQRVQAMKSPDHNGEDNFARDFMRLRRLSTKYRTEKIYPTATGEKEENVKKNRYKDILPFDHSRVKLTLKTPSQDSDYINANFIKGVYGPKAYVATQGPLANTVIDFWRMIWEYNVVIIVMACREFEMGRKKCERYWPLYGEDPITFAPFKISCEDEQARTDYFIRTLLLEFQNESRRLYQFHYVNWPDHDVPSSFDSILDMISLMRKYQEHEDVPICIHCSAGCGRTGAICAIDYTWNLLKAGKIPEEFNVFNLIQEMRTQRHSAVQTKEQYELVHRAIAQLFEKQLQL
Put plainly: PTP assay with pY peptide substrates, PTP-PEST. The settings on record: catalytic domain; pH 7.4. The test is classed as biochemical.

In the next test the target is T5, SHP-2 (Homo sapiens, UniProt Q06124).
T5 sequence (Q06124 199-593): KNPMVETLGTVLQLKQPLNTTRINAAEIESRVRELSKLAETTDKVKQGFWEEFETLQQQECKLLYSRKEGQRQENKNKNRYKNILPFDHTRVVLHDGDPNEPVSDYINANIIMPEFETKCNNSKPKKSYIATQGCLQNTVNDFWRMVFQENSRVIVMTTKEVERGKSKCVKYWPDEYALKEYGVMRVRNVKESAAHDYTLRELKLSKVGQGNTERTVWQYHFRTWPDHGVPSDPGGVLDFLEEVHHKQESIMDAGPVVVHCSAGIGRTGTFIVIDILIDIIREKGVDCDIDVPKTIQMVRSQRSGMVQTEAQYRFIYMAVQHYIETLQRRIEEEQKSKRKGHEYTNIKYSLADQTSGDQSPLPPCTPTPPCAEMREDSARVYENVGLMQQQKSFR
Conditions: catalytic domain; cited from earlier work.

For a further test, the target named is SHP-1 (Homo sapiens, UniProt P29350). The settings on record: catalytic domain; cited from earlier work.
SHP-1, sequence (P29350 205-595): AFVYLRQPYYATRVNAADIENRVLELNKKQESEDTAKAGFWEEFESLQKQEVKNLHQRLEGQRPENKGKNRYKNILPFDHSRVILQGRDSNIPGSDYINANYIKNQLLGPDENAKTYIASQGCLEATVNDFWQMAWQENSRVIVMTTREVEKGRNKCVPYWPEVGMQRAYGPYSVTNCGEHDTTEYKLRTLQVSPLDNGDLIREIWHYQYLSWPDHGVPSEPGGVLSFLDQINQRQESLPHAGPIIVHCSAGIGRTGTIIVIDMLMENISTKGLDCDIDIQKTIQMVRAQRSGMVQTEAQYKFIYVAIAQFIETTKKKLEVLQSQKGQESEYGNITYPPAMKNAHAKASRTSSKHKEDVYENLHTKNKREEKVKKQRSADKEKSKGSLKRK

For the substance AApYAAADD, at R24M PTP1B, the Km turned out to be 8.7 ± 0.4 µM, the kcat was 37 ± 1 s⁻¹, the “kcat/KM x 10^7” value is 0.43 x 10^7 M^−1 s^−1 and the WT/R24M amounted to 2.3. Besides, the “kcat/KM x 10^7” value at PTP1B is recorded as 0.97 x 10^7 M^−1 s^−1. Also, on R47E PTP1B, the Michaelis constant (Km) is 10 ± 1 µM, the catalytic constant (kcat) was 35 ± 1 s⁻¹, the “kcat/KM x 10^7” value is listed as 0.35 x 10^7 M^−1 s^−1 and the WT/R47E amounted to 2.8.
Consider AApYAADDA, for which, at R24M PTP1B, the Km stood at 6.9 ± 0.1 µM, the kcat stood at 38 ± 1 s⁻¹, the “kcat/KM x 10^7” value is 0.55 x 10^7 M^−1 s^−1 and the WT/R24M is 2.0. The “kcat/KM x 10^7” value on PTP1B is on record as 1.1 x 10^7 M^−1 s^−1. Besides, on R47E PTP1B, the Michaelis-Menten constant (Km) amounted to 11 ± 2 µM, the catalytic constant (kcat) is 36 ± 2 s⁻¹, the “kcat/KM x 10^7” value is 0.32 x 10^7 M^−1 s^−1 and the WT/R47E came to 3.4.
Turning to AApYADDAA, at R24M PTP1B, the Michaelis-Menten constant (Km) stood at 6.4 ± 0.2 µM, the kcat was determined as 38 ± 1 s⁻¹, the “kcat/KM x 10^7” value is 0.59 x 10^7 M^−1 s^−1 and the WT/R24M is reported as 2.4. The “kcat/KM x 10^7” value at PTP1B was 1.4 x 10^7 M^−1 s^−1. For the same substance, at R47E PTP1B, the Km turned out to be 12 ± 1 µM, the kcat stood at 34 ± 1 s⁻¹, the “kcat/KM x 10^7” value is on record as 0.29 x 10^7 M^−1 s^−1 and the WT/R47E is listed as 4.8.
In the case of AApYDDAAA, on R24M PTP1B, the “kcat/KM x 10^7” value is 0.027 x 10^7 M^−1 s^−1 and the WT/R24M amounted to 16. Also, at PTP1B, the “kcat/KM x 10^7” value was 0.43 x 10^7 M^−1 s^−1. Moreover, at R47E PTP1B, the Michaelis-Menten constant (Km) was 34 ± 2 µM, the kcat amounted to 33 ± 2 s⁻¹, the “kcat/KM x 10^7” value is given as 0.097 x 10^7 M^−1 s^−1 and the WT/R47E is on record as 4.4.
For the substance AApYDDIDE, on R24M PTP1B, the Km stood at 37 ± 1 µM, the kcat worked out at 42 ± 1 s⁻¹, the “kcat/KM x 10^7” value is 0.11 x 10^7 M^−1 s^−1 and the WT/R24M turned out to be 10. Further, on PTP1B, the “kcat/KM x 10^7” value is listed as 1.1 x 10^7 M^−1 s^−1 and the “kcat/KM x10^6” value is reported as 11 x10^6 M^−1 s^−1. Besides, on R47E PTP1B, the Km is 56 ± 2 µM, the turnover number (kcat) turned out to be 43 ± 1 s⁻¹, the “kcat/KM x 10^7” value was 0.076 x 10^7 M^−1 s^−1 and the WT/R47E is 14.
On to AApYIRKRA, for which, on R24M PTP1B, the Km turned out to be 52 ± 3 µM, the catalytic constant (kcat) was found to be 34 ± 1 s⁻¹, the “kcat/KM x 10^7” value was 0.065 x 10^7 M^−1 s^−1 and the WT/R24M turned out to be 0.62. The “increased PTP1B activity by R24M mutation” value at R24M PTP1B (R24M relative to WT) turned out to be 1.6 fold. Further, the “kcat/KM x 10^7” value at PTP1B was 0.042 x 10^7 M^−1 s^−1. For the same substance, at R47E PTP1B, the Km was 89 ± 3 µM, the kcat was 34 ± 2 s⁻¹, the “kcat/KM x 10^7” value is recorded as 0.038 x 10^7 M^−1 s^−1 and the WT/R47E came to 1.1.
AApYWAYDD: on PTP1B, the “kcat/KM x10^6” value is reported as 15 x10^6 M^−1 s^−1.
Take ARKRIpYAA: the “kcat/KM x 10^7” value on PTP1B was 0.025 x 10^7 M^−1 s^−1. At R47E PTP1B, the Michaelis-Menten constant (Km) turned out to be 31 ± 4 µM, the kcat turned out to be 37 ± 2 s⁻¹, the “kcat/KM x 10^7” value is on record as 0.12 x 10^7 M^−1 s^−1 and the WT/R47E is given as 0.21. Besides, the “increased PTP1B activity by R47E mutation” value at R47E PTP1B (R47E relative to WT) worked out at 5 fold.
On to Ac-AApYDLDEY-NH2, for which the kcat/KM on PTP-PEST amounted to 1.3e+08 M⁻¹ s⁻¹. Also, at PTP1B, the “kcat/KM x10^6” value is on record as 18 x10^6 M^−1 s^−1.
Regarding Ac-ASSDEpYAA-NH2, the catalytic efficiency (kcat/KM) on PTP-PEST was 7.2e+06 M⁻¹ s⁻¹. Also, on R24M PTP1B, the Michaelis-Menten constant (Km) is 3.8 ± 0.2 µM, the kcat was 32 ± 1 s⁻¹, the “kcat/KM x 10^7” value is recorded as 0.84 x 10^7 M^−1 s^−1 and the WT/R24M is recorded as 2.0. Also, at PTP1B, the “kcat/KM x 10^7” value is 1.7 x 10^7 M^−1 s^−1 and the “kcat/KM x10^6” value is given as 17 x10^6 M^−1 s^−1. For the same substance, at R47E PTP1B, the Km was 32 ± 1 µM, the turnover number (kcat) was 31 ± 1 s⁻¹, the “kcat/KM x 10^7” value is recorded as 0.097 x 10^7 M^−1 s^−1 and the WT/R47E was determined as 18.
With Ac-AWGPLpYDEVQM-NH2, at R24M PTP1B, the Michaelis constant (Km) came to 5 ± 0.5 µM, the kcat was 36 ± 1 s⁻¹, the “kcat/KM x 10^7” value is given as 0.72 x 10^7 M^−1 s^−1 and the WT/R24M is 2.3. For the same substance, the “kcat/KM x 10^7” value at PTP1B is given as 1.7 x 10^7 M^−1 s^−1. On R47E PTP1B, the Km was determined as 5.6 ± 0.4 µM, the kcat is 34 ± 2 s⁻¹, the “kcat/KM x 10^7” value is recorded as 0.61 x 10^7 M^−1 s^−1 and the WT/R47E is recorded as 2.8.
In the case of DPRGIpYDQVAG, on R24M PTP1B, the Michaelis constant (Km) was 71 ± 1 µM, the turnover number (kcat) was 36 ± 1 s⁻¹, the “kcat/KM x 10^7” value is on record as 0.051 x 10^7 M^−1 s^−1 and the WT/R24M is 7.6. Moreover, at PTP1B, the “kcat/KM x 10^7” value is listed as 0.38 x 10^7 M^−1 s^−1. Moreover, on R47E PTP1B, the Km came to 23 ± 1 µM, the turnover number (kcat) turned out to be 35 ± 1 s⁻¹, the “kcat/KM x 10^7” value is on record as 0.15 x 10^7 M^−1 s^−1 and the WT/R47E was 2.5.
For the substance EEDNAWpYAA, on R24M PTP1B, the Km was determined as 1.9 ± 0.1 µM, the turnover number (kcat) turned out to be 35 ± 1 s⁻¹, the “kcat/KM x 10^7” value is 1.8 x 10^7 M^−1 s^−1 and the WT/R24M worked out at 1.2. Besides, at PTP1B, the “kcat/KM x 10^7” value is on record as 2.1 x 10^7 M^−1 s^−1 and the “kcat/KM x10^6” value is listed as 21 x10^6 M^−1 s^−1. On R47E PTP1B, the Km was determined as 9.5 ± 0.4 µM, the kcat stood at 32 ± 1 s⁻¹, the “kcat/KM x 10^7” value is reported as 0.33 x 10^7 M^−1 s^−1 and the WT/R47E amounted to 6.4.
For EIFDFpYAA, on SHP-2, the Km is 54 ± 6 µM, the catalytic constant (kcat) was 26 ± 1 s⁻¹ and the “kcat/KM x10^6” value is 0.48 x10^6 M^−1 s^−1. Besides, at SHP-1, the Michaelis constant (Km) was 27 ± 4 µM, the catalytic constant (kcat) was 32 ± 2 s⁻¹ and the “kcat/KM x10^6” value is 1.2 x10^6 M^−1 s^−1.
With FDIDIpYAA, at SHP-2, the Michaelis-Menten constant (Km) was 39 ± 5 µM, the catalytic constant (kcat) was 30 ± 2 s⁻¹ and the “kcat/KM x10^6” value was 0.77 x10^6 M^−1 s^−1. Besides, on SHP-1, the Km is 13 ± 1 µM, the kcat is 33 ± 1 s⁻¹ and the “kcat/KM x10^6” value was 2.5 x10^6 M^−1 s^−1.
Regarding FYDIDpYAA, at SHP-2, the Michaelis constant (Km) was 66 ± 13 µM, the turnover number (kcat) is 50 ± 4 s⁻¹ and the “kcat/KM x10^6” value is on record as 0.75 x10^6 M^−1 s^−1. At SHP-1, the Michaelis-Menten constant (Km) is 28 ± 2 µM, the turnover number (kcat) is 66 ± 2 s⁻¹ and the “kcat/KM x10^6” value is recorded as 2.4 x10^6 M^−1 s^−1.
Regarding WAGDDpYAA, at SHP-2, the Km is 68 ± 15 µM, the kcat is 36 ± 3 s⁻¹ and the “kcat/KM x10^6” value is 0.53 x10^6 M^−1 s^−1. On SHP-1, the Km is 45 ± 5 µM, the turnover number (kcat) was 57 ± 2 s⁻¹ and the “kcat/KM x10^6” value is 1.3 x10^6 M^−1 s^−1.
